Screens: PubChem, Broad Institute
dFosB activator – activators of delta FosB homodimer, primary screen, biochemical, fluorescence polarization, TAMRA-CDK5 oligo, single point; activation, % at 25 µM; 0.99% of 340,000 active; purified delta FosB; percent of positive-control signal above neutral wells;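 active means mean activation above about 17%, with every replicate also reaching it, limit read from the data, passing the limit was not always enough; inconclusive means only one of the two conditions met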
Target sequence (P13346 whole entry, looked up): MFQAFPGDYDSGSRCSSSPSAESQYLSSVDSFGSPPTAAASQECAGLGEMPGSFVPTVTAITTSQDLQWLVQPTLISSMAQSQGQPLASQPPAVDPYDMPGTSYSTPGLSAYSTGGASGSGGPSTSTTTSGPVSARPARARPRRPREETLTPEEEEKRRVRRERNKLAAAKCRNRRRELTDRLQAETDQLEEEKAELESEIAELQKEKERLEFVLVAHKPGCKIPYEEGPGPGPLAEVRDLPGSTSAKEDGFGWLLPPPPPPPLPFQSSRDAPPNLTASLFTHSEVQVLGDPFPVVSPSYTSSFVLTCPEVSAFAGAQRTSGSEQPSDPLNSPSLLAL
CDK5 inh – inhibitors of human CDK5/p35 kinase, primary screen, biochemical, single concentration | 0.01% of 330,000 active | Cyclin-dependent kinase 5 (Homo sapiens) + Cyclin-dependent kinase 5 activator 1 (Homo … | Recombinant CDK5/p35, ADP-Glo luminescence, 60 min | inhibition, % at 10 µM;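 active means highest replicate inhibition of at least 50% and at least 75% of replicates reaching 50%; inconclusive means only one of the two criteria met; inactive means both criteria failed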;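 further: plate controls were DMSO neutral control for no effect and GW8510 at 10 µM for full effect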
Cneo AK release – Cryptococcus neoformans cell lysis inducers, primary screen, AK release luminescence, single concentration. C. neoformans lysis, adenylate kinase release luminescence, 4 h; normalised: neutral wells 0, clomiphene wells 100. lysis activity, % at 15 µM. 0.2% of 360,000 active. AID 651654, 2012;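 active means mean lysis activity across replicates of at least 80%, whatever share of replicates individually reach that level; inactive means mean lysis activity below 80%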
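read-out = cell lysis signal | test system = log-phase Cryptococcus neoformans yeast cells | input = cells at 5 × 10^6 per mL | medium = fresh YPD growth medium | signal = luminescent adenylate kinase detection reagent | timing = 4 h at 37 °C static, read 1 h later | dosing = single dose | controls = Clomiphene as positive lysis control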
PAX8 reporter – inhibitors of PAX8-driven TPO luciferase reporter, primary screen, RMG-I cells, single concentration | AID 652154, 2013 | 1.2% of 360,000 active | SteadyGlo, 24 h | inhibition, % at 12.6 µM;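 active means mean replicate inhibition at least 60% with every replicate also reaching 60%; inconclusive means only one of the two criteria is met; inactive means mean below 60% and not all replicates reaching 60%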;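 further: luciferase light reporting Pax8 driven TPO promoter activity; plate controls were median of neutral control wells for no effect and mitoxantrone controls for full effect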
HIV Env fusion – inhibitors of HIV-1 Env-driven cell-cell fusion, primary screen, HeLa-JRFL effector, CEM21 target cells, luciferase; inhibition, % at 12.3 µM; AID 651610, 2012; 1.1% of 360,000 active;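 active means mean replicate inhibition score of at least 50 and every replicate individually at or above 50; inconclusive means only one of the two criteria met; inactive means mean below 50 and not all replicates reaching 50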;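 further: 0% = plate neutral controls and 100% = maraviroc near 300 nM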
INS-1E GSIS act – GLuc luminescence reporter in INS-1E cells, primary screen for activators of glucose-dependent secretion of insulin; INS-1E GLuc reporter insulin secretion, 2-3 h; activation, % at 16.6 µM; 0.61% of 370,000 active; AID 743287, 2014;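 active means lowest replicate activation of at least 40%, so every replicate reaches that level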;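 further: 0% = median of neutral control wells and 100% = median of IBMX positive control wells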
* = called active by the depositor; ? = inconclusive; nt = no result given; [ ] = dose if it differs, or a comment. An excerpt weighted towards active compounds, which were near 2.9% of everything screened.

SMILES | dFosB activator | CDK5 inh | Cneo AK release | PAX8 reporter | HIV Env fusion | INS-1E GSIS act
CC(C)NC(=O)N1C[C@@H]2C(c3ccc(Br)cc3)[C@H](C1)N2CC1CC1 (stereo partly drawn) | nt | nt | nt | nt | nt | -8.1
N#Cc1ccc2nc(-c3ccc(CN4CCC(n5c(=O)[nH]c6ccccc65)CC4)cc3)c(-c3ccccc3)nc2c1 | nt | nt | nt | 90.8* | -108.6 | 34.8
CCOC(=O)[C@]12Cc3cc(C)ccc3[C@H]1N(CCC(=O)OC)C(=O)c1ccccc12 | nt | nt | nt | 16.9 | 7.5 | 4.9
CCOC(=O)c1c(/N=C/c2c(O)n(-c3ccccc3F)c(=S)[nH]c2=O)sc2c1CCCC2 | 22.7* | 2.0 | -0.1 | nt | nt | nt
CC(=O)C1CCC2C3CCC4CC(O)CCC4(C)C3CCC12C (stereo not drawn) | 3.9 | -0.6 | -2.4 | 0.7 | -6.7 | nt
C=C1C(=O)O[C@@H]2C[C@@H](C)[C@@H]3C4OC4C(=O)[C@@]3(C)[C@@H](O)[C@H]12 (stereo partly drawn) | -0.5 | -0.9 | -0.2 | 104.1* | -340.8 | -32.5
C[C@]12CCC3=C4CCC(=O)C=C4CC[C@H]3C1CC[C@@H]2O (stereo partly drawn) | -3.8 | 1.5 | -0.2 | 6.0 | 56.4* | 11.8
NC(N)=N/N=C/c1ccc(N(c2ccccc2)c2ccccc2)cc1 | -112.9 | 3.0 | 6.2 | 81.3* | 8.9 | 320.8*
CCOC(=O)c1c(/N=C/c2c(O)n(-c3ccc(F)cc3)c(=S)[nH]c2=O)sc2c1CCCC2 | -4.9 | -2.0 | nt | nt | 6.8 | 74.9*
Clc1ccc(C(c2ccc(Cl)cc2)n2cc[n+](CC(OCc3ccc(Cl)cc3Cl)c3ccc(Cl)cc3Cl)c2)cc1 (stereo not drawn) | -362.2 | -1.3 | -0.4 | 97.3* | ? | nt
COC(=O)[C@H]1[C@H](CO)[C@H]2Cn3c(ccc(-c4ccc(F)cc4)c3=O)[C@@H]1N2C(C)=O | nt | nt | -1.0 | -10.1 | nt | 12.1
CS(=O)(=O)N1C[C@@H]2C(c3ccc(Br)cc3)[C@H](C1)N2CC1CC1 (stereo partly drawn) | nt | nt | nt | nt | nt | 2.7
COC(=O)[C@@H]1[C@@H](CO)[C@@H]2Cn3c(ccc(-c4ccccc4F)c3=O)[C@H]1N2C(=O)C1CCC1 | nt | nt | -7.1 | nt | nt | 0.7
COC1C(O)C(C)OC(OC2CCC3(C)C(CCC4C3C(O)CC3(C)C(C5=CC(=O)OC5)CCC43O)C2)C1O (stereo not drawn) | -1.9 | 0.9 | nt | 108.2* | 86.2* | nt
C[n+]1c(-c2ccccc2)cc(CCCCc2cc(-c3ccccc3)[n+](C)c(-c3ccccc3)c2)cc1-c1ccccc1 | 0.6 | 0.6 | -3.0 | 96.1* | -15.9 | nt
Cc1cccc(S(=O)(=O)N2[C@@H]3c4ccc(-c5ccccc5)c(=O)n4C[C@H]2[C@H](CO)[C@H]3C(=O)O)c1 | nt | nt | -10.9 | -4.0 | nt | 11.6
C[C@]12CC[C@H]3[C@@H](CCC4=CC(=O)CC[C@@H]43)[C@@H]1CC[C@@H]2O | -5.7 | -1.1 | -1.7 | nt | nt | 2.3
C[C@]12CC[C@H](O)C[C@H]1CC[C@@H]1[C@@H]2CC[C@]2(C)[C@@H](C3=CC(=O)OC3)CC[C@]12O | 2.4 | 1.0 | 0.1 | 112.9* | ? | nt
CCCOC(=O)c1ccc(-[n+]2c(-c3ccccc3)cc(-c3ccccc3)cc2-c2ccccc2)cc1 | 14.5 | -1.3 | -4.2 | 87.7* | -13.8 | -16.8
CC(=O)O[C@H]1C[C@@H]2OC3C=C(C)CCC3(C)[C@@]1(C)[C@@]21CO1 (stereo partly drawn) | 6.6 | 0.9 | nt | 110.0* | 71.6* | nt
COC(=O)[C@@H]1[C@@H](CO)[C@@H]2Cn3c(ccc(-c4cncnc4)c3=O)[C@H]1N2S(=O)(=O)c1ccccc1C | nt | nt | 33.3 | 2.4 | nt | 14.8
Cc1nc2ccccc2c(=O)n1-c1c(Cl)cccc1Cl | nt | nt | 0.9 | 19.0 | -16.0 | 0.2
CCOC(=O)[C@]12Cc3ccc(C)cc3[C@H]1N(C1CCCCC1)C(=O)c1cc(OC)ccc12 | nt | nt | nt | 101.0* | -14.5 | 3.7
CCN1[C@@H]2c3ccc(-c4cccc(C(=O)N(C)C)c4)c(=O)n3C[C@H]1[C@H](CO)[C@H]2C(=O)OC | nt | nt | -5.6 | -13.3 | nt | -1.3
COC(=O)[C@H]1[C@H](CO)[C@H]2Cn3c(ccc(-c4ccccc4)c3=O)[C@@H]1N2S(=O)(=O)c1ccccc1C | nt | nt | 4.3 | 2.3 | nt | 3.5
SMILES | dFosB activator | CDK5 inh | Cneo AK release | PAX8 reporter | HIV Env fusion | INS-1E GSIS act
COC(=O)[C@H]1[C@H](CO)[C@H]2Cn3c(ccc(-c4ccc(OC)cc4)c3=O)[C@@H]1N2C(=O)c1ccccc1F | nt | nt | -9.6 | -2.2 | nt | 6.8
CCOC(=O)[C@]12Cc3cc(Cl)ccc3[C@H]1N(C)C(=O)c1cc(OC)ccc12 | nt | nt | nt | 8.5 | 26.3 | -14.0
C=Cc1cc(OC)c2c(c1)c(=O)oc1c2cc(OC)c2c(O)ccc(C3OC(C)C(O)C(C)(O)C3O)c21 (stereo not drawn) | -33.1 | 1.1 | nt | 88.8* | 47.2 | nt
Cc1ccc(-c2cc(-c3ccccc3)cc(-c3ccccc3)[n+]2-c2ccc(C(=O)O)cc2)cc1 | 1.1 | -0.4 | 0.1 | 12.3 | 8.5 | 4.7
CCOC(=O)[C@]12Cc3ccc(C)cc3[C@H]1N(C1CCCCC1)C(=O)c1ccccc12 | nt | nt | nt | 81.5* | 16.1 | -22.6
COc1ccc(CC2C(=O)NC(C)C(=O)N(C)C3C(=O)N(C)C(Cc4ccc(O)c(c4)Oc4ccc(cc4)C3O)C(=O)NC(C)C(=O)NC(C)C(=O)N2C)cc1 (stereo not drawn) | -11.4 | 1.2 | nt | 110.5* | 70.2* | nt
CCOC(=O)[C@]12Cc3cc(C)ccc3[C@H]1N(C1CCCCC1)C(=O)c1ccccc12 | nt | nt | nt | 86.4* | 21.0 | -15.3
COc1ccc(-[n+]2c(-c3ccccc3)cc(-c3ccc(C)cc3)cc2-c2ccccc2)cc1 | -4.6 | 0.5 | -2.9 | 106.0* | 53.8 | -63.7
CC(=O)Nc1ccc(C=C2C(=O)NC(=O)NC2=O)cc1 | -5.3 | 2.1 | nt | -23.8 | 63.2* | 2.2
Brc1ccc(-[n+]2c(-c3ccccc3)cc(-c3ccccc3)cc2-c2ccccc2)cc1 | -9.3 | 0.0 | 0.2 | 98.5* | 24.3 | 12.7
O=C(O)C[C@@H]1CC[C@H]2NC[C@H](O)COC[C@@H]2O1 | nt | nt | 0.0 | -11.8 | -11.4[16.7 µM] | 14.6
COC(=O)[C@H]1[C@H](CO)[C@H]2Cn3c(ccc(-c4ccccc4F)c3=O)[C@@H]1N2Cc1ccncc1 | nt | nt | 1.2 | 1.3 | nt | 4.8
